Data reported in ChEMBL document CHEMBL1131013, “Synthesis and evaluation of analogues of the partial agonist 6-(propyloxy)-4-(methoxymethyl)-beta-carboline-3-carboxylic acid ethyl ester (6-PBC) and the full agonist 6-(benzyloxy)-4-(methoxymethyl)-beta-carboline-3-carboxylic acid ethyl ester (Zk 93423) at wild type and recombinant GABAA receptors” (J Med Chem, 1998).

Key:
[1] = target: GABA-A receptor; anion channel; assay: Displacement of [3H]flunitrazepam from GABA-A Benzodiazepine receptor of rat brain cortical membranes; assay type: cell membranes, Membrane
Summary of the method: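 Rat cerebral cortex homogenized in 50 mM Tris-citrate, pH 7.4, and washed by centrifugation (20000g). […] Nonspecific binding with 10 μM Ro15-1788. Ended by vacuum filtration. IC50 estimated from at least six inhibitor concentrations; mean ± SEM of at least three determinations.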

[2] = target: GABA-A receptor; alpha-6/beta-3/gamma-2 (Homo sapiens, UniProt P18507+P28472+Q16445); assay: Binding affinity measured using LtK- cell membranes expressing Gamma-aminobutyric acid A receptor alpha-6-beta-3-gamma-2
Summary of the method: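 Ltk- cells expressing human α6β3γ2, scraped into PBS and resuspended in 10 mM KH2PO4/100 mM KCl pH 7.4. 1 h at 4 °C to equilibrium, filtration, scintillation counting.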

[3] = target: T1, GABA-A receptor; alpha-5/beta-3/gamma-2 (Homo sapiens, UniProt P18507+P28472+P31644); assay: Binding affinity measured using LtK- cell membranes expressing Gamma-aminobutyric acid A receptor alpha-5-beta-3-gamma-2
T1 sequence (P18507 whole entry): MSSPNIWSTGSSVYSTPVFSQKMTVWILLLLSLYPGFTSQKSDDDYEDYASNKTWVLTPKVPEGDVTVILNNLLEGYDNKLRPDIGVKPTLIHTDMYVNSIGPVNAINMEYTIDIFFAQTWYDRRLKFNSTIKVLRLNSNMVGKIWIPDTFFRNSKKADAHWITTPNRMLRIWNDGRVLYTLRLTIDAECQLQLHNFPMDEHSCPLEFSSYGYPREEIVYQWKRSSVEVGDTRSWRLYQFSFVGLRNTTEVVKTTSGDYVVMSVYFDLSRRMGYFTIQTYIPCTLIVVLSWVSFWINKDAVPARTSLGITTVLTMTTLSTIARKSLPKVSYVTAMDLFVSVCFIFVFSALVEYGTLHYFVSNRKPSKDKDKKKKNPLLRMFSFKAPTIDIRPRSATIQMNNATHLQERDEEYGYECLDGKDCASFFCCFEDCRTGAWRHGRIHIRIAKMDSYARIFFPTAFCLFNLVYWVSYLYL
T1 sequence (P28472 whole entry): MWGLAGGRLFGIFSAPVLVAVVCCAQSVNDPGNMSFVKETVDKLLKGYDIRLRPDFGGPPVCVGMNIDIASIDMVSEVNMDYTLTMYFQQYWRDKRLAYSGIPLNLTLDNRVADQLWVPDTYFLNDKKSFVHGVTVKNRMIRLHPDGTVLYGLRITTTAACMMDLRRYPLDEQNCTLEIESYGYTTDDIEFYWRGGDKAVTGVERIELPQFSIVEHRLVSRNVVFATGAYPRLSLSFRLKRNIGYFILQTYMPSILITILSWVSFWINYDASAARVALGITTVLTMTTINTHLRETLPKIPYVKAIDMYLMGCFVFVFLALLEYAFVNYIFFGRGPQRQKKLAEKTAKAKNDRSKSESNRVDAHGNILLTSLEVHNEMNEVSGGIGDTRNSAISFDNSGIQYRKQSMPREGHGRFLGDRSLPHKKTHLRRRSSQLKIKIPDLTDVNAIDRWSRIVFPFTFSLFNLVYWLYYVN
T1 sequence (P31644 whole entry): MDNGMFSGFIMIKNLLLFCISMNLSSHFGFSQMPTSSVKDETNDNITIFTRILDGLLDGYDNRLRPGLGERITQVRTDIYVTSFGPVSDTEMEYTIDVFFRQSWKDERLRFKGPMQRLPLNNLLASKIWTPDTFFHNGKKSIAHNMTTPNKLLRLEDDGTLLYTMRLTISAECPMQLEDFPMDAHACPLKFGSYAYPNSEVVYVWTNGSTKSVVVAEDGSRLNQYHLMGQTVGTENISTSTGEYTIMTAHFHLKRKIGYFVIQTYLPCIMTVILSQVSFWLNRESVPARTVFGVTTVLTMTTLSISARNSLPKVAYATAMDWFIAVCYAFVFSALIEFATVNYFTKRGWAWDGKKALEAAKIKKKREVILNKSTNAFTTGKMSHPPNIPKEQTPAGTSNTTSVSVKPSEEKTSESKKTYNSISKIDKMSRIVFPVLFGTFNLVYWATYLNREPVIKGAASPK

[4] = target: T2, GABA-A receptor; alpha-1/beta-3/gamma-2 (Homo sapiens, UniProt P14867+P18507+P28472); assay: Binding affinity measured using LtK- cell membranes expressing GABA alpha-1-beta-3-gamma-2 receptor
T2 sequence (P14867 whole entry): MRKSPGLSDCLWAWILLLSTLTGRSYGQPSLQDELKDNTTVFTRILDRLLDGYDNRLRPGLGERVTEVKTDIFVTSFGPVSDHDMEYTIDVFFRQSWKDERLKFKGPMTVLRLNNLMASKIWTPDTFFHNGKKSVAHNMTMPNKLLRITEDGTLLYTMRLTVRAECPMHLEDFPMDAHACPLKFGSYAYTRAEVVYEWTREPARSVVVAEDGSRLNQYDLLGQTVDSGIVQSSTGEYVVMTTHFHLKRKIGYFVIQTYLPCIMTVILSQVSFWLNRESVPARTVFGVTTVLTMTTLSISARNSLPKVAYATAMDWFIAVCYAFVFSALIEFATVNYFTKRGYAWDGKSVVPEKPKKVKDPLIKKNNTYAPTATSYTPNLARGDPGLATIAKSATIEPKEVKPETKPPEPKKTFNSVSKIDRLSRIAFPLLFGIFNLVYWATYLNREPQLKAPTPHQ
T2 sequence (P18507 whole entry): T1 sequence (P18507 whole entry)
T2 sequence (P28472 whole entry): T1 sequence (P28472 whole entry)

[5] = target: T3, GABA-A receptor; alpha-3/beta-3/gamma-2 (Homo sapiens, UniProt P18507+P28472+P34903); assay: Binding affinity measured using LtK- cell membranes expressing GABA alpha-3-beta-3-gamma-2 receptor
T3 sequence (P18507 whole entry): T1 sequence (P18507 whole entry)
T3 sequence (P28472 whole entry): T1 sequence (P28472 whole entry)
T3 sequence (P34903 whole entry): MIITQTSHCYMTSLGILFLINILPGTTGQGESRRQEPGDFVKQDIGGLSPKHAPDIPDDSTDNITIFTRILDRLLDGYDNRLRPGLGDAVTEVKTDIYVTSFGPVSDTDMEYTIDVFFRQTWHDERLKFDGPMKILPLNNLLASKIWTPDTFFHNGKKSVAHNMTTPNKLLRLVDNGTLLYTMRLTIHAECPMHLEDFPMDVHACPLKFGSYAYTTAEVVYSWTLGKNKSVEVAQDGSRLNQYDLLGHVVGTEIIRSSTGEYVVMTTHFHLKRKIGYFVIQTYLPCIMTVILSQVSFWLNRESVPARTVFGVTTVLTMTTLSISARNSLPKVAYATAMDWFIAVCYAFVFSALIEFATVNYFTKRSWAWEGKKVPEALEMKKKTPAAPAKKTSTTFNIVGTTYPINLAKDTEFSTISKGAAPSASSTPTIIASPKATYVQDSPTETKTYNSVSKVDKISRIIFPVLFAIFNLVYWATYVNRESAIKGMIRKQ

[6] = target: T4, GABA-A receptor; alpha-2/beta-3/gamma-2 (Homo sapiens, UniProt P18507+P28472+P47869); assay: Binding affinity measured using LtK- cell membranes expressing GABA alpha-2-beta-3-gamma-2 receptor
T4 sequence (P18507 whole entry): T1 sequence (P18507 whole entry)
T4 sequence (P28472 whole entry): T1 sequence (P28472 whole entry)
T4 sequence (P47869 whole entry): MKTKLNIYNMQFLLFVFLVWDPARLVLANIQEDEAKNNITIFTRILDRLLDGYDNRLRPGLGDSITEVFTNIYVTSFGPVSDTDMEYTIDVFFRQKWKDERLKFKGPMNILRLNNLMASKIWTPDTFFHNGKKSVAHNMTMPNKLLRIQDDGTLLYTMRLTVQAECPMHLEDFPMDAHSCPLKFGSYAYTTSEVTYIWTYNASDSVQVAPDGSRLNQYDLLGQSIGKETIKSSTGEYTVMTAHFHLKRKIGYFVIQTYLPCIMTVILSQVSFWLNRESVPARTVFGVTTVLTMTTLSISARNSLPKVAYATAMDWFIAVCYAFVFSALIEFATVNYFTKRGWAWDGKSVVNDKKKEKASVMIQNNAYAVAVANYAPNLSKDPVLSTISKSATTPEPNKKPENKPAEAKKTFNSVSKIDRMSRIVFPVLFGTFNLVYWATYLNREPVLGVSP

[7] = target: T1, GABA-A receptor; alpha-5/beta-3/gamma-2; assay: Binding affinity for GABA-A alpha-5-beta-3-gamma-2 receptor expressed in L (tk-) cells; assay type: cell-based
Summary of the method: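 Competition binding against [3H]Ro15-1788 (1-2 nM final) on human GABAA receptors expressed in Ltk- cells, scraped into PBS and resuspended in 10 mM KH2PO4/100 mM KCl pH 7.4. Incubated to equilibrium 1 h at 4 °C, filtered, scintillation counted.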

[8] = target: T4, GABA-A receptor; alpha-2/beta-3/gamma-2; assay: Binding affinity for GABA-A alpha-2-beta-3-gamma-2 receptor expressed in L(tk-) cells; assay type: cell-based
Summary of the method: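 Competition binding on Ltk- cells expressing human α2β3γ2 GABAA receptors. Cells were scraped into PBS, centrifuged at 3000g and resuspended in phosphate buffer (10 mM KH2PO4, 100 mM KCl, pH 7.4 at 4 °C). Radioligand was [3H]Ro15-1788 at 1–2 nM, with test compound at 10^-9–10^-5 M. Nonspecific binding was defined by 10^-5 M diazepam. Incubation ran 1 h at 4 °C to equilibrium, followed by filtration and scintillation counting.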

Sequence of GABA-A receptor; alpha-6/beta-3/gamma-2 (Q16445 whole entry, one chain of several): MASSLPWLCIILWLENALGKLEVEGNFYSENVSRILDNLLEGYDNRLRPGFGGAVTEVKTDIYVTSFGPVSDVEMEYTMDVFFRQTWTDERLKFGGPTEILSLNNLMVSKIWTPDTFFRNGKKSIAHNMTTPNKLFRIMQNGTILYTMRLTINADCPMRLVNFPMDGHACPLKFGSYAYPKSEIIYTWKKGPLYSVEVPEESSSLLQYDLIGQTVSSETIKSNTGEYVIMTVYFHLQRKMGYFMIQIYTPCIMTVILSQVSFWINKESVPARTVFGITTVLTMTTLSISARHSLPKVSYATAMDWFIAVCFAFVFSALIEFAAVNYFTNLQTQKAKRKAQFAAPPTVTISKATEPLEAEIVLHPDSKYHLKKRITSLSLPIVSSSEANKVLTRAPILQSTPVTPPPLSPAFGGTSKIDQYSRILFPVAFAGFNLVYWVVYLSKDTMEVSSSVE

Structure (SMILES) | IC50 [1] [nM] | Ki [2] [nM] | Ki [3] [nM] | Ki [4] [nM] | Ki [5] [nM] | Ki [6] [nM] | Ki [7] [nM] | Ki [8] [nM]
CCOC(=O)c1[nH]cc2nc3ccc(OC)cc3c-2c1COC | 1 | > 10000 | 4 | 0.14 | 1.72 | 1.19 | – | –
CCCCCCCCOc1ccc2[nH]c3cnc(C(=O)OCC)c(CC)c3c2c1 | > 1000 | > 30000 | – | – | 35000 | 29700 | 12700 | –
CCOc1cc2c(cn1)[nH]c1ccccc12 | – | > 1000 | 868 | 6.43 | – | – | – | 25.1
COCc1c(N=C=S)[nH]cc2nc3ccc(OCc4ccccc4)cc3c1-2 | 40 | > 10000 | 159 | 25 | 58.8 | 82.6 | – | –
CCCCCCCCOc1ccc2[nH]c3cnc(C(=O)OCC)c(COC)c3c2c1 | 330 | > 3000 | > 3000 | > 1000 | > 3000 | > 3000 | – | –
CCCCCCCCOc1ccc2c(c1)c1c(COC)c(C(=O)OCC)ncc1n2C | > 1000 | > 3000 | > 3000 | > 3000 | > 3000 | > 3000 | – | –
CCCOc1ccc2[nH]c3cnc(N)c(COC)c3c2c1 | 697 | > 3000 | 380 | 45 | 700 | 540 | – | –
CCOC(=O)c1[nH]cc2nc3ccc(OCc4cccc5ccccc45)cc3c-2c1CC | 13.9 | > 10000 | 270 | 183 | 300 | 291 | – | –
